What is called IC50 is the midpoint of a concentration-inhibition curve.

Molecules are shown by their SMILES.

The results in this text go back to ChEMBL document CHEMBL1141474, “Cryptolepine analogues containing basic aminoalkyl side-chains at C-11: synthesis, antiplasmodial activity, and cytotoxicity” (Bioorg Med Chem Lett, 2008).

One assay has as its system HUVEC. Briefly: Cytotoxicity against HUVEC cells. Type of assay: cell-based. As to conditions: Homo sapiens.
A further assay has as its system Plasmodium falciparum. In words: Antiplasmodial activity against chloroquine-resistant Plasmodium falciparum W2. In kind it is functional, organism-based.
A short description of assay [1]: Ratio of IC50 for human HUVEC cells to IC50 for Plasmodium falciparum W2. Type of assay: functional. In outline: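 Ratio of HUVEC (human umbilical vein endothelial cell) cytotoxicity IC50 to in vitro IC50 against the chloroquine-resistant P. falciparum W2 strain.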

In the case of `CCN(CC)CCNc1c2ccccc2[n+](C)c2c1[nH]c1ccccc12.[Cl-]`, the 50% inhibitory concentration (IC50) was 674 nM in the assay with HUVEC and 82 nM with Plasmodium falciparum. The “Ratio IC50” value in assay [1] came to 8.2.

For the compound `CN(C)CCCNc1c2ccccc2[n+](C)c2c1[nH]c1ccccc12.[Cl-]`, the results for the IC50 in the assay on HUVEC and in the assay on Plasmodium falciparum were 155 nM and 30 nM, respectively. Besides, the “Ratio IC50” value in assay [1] was 5.2.

For `CCN(CC)CCCNc1c2ccccc2[n+](C)c2c1[nH]c1ccccc12.[Cl-]`, the half-inhibitory concentration (IC50) with HUVEC was found to be 114 nM; in the assay with Plasmodium falciparum, 32 nM. Also, the “Ratio IC50” value in assay [1] is on record as 3.6.

For the compound `CC(C)NCCCNc1c2ccccc2[n+](C)c2c1[nH]c1ccccc12.[Cl-]`, the half-inhibitory concentration (IC50) in the assay with HUVEC stood at 794 nM; in the assay with Plasmodium falciparum it was 22 nM. In assay [1], the “Ratio IC50” value worked out at 36.1.

For `CCN(CC)CCCC(C)Nc1c2ccccc2[n+](C)c2c1[nH]c1ccccc12.[Cl-]` (stereo not drawn), the 50% inhibitory concentration (IC50) worked out at 35 nM in the assay with HUVEC and 127 nM with Plasmodium falciparum. Further, the “Ratio IC50” value in assay [1] was found to be 0.3.

Take `CC(CN(C)C)Nc1c2ccccc2[n+](C)c2c1[nH]c1ccccc12.[Cl-]` (stereo not drawn): the IC50 with HUVEC stood at 617 nM; with Plasmodium falciparum, 132 nM. Moreover, the “Ratio IC50” value in assay [1] turned out to be 4.7.

As to `C[n+]1c2ccccc2c(NC2CCNCC2)c2[nH]c3ccccc3c21.[Cl-]`, the IC50 came out at 2040 nM in the assay with HUVEC and 44 nM in the assay with Plasmodium falciparum. In assay [1], the “Ratio IC50” value was determined as 46.4.

Turning to `CN(C)CC(C)(C)CNc1c2ccccc2[n+](C)c2c1[nH]c1ccccc12.[Cl-]`, the IC50 in the assay on HUVEC was 82 nM; in the assay on Plasmodium falciparum, 184 nM. Besides, in assay [1], the “Ratio IC50” value turned out to be 0.5.

On to `C[n+]1c2ccccc2c(NCCCN2CCCCC2)c2[nH]c3ccccc3c21.[Cl-]`, for which the IC50 with HUVEC was 1160 nM; in the assay with Plasmodium falciparum it was 36 nM. The “Ratio IC50” value in assay [1] is 32.3.

Take `CN(C)CCNc1c2ccccc2[n+](C)c2c1[nH]c1ccccc12.[Cl-]`: the half-maximal inhibitory concentration (IC50) in the assay with HUVEC worked out at 161 nM; in the assay with Plasmodium falciparum, 50 nM. In assay [1], the “Ratio IC50” value came to 3.2.

For the compound `C[n+]1c2ccccc2cc2[n-]c3ccccc3c21.Cl` [CRYPTOLEPINE HYDROCHLORIDE], the half-inhibitory concentration (IC50) in the assay with HUVEC was 1180 nM; in the assay on Plasmodium falciparum, 755 nM. Further, the “Ratio IC50” value in assay [1] is reported as 1.6.
